Experiments:
[1] = target: T1, DAT (Rattus norvegicus, UniProt P23977); test: Uptake inhibition of [3H]dopamine in rat brain synaptosomes; format: biochemical; conditions: for DAT/SERT ratio ([DAT IC50]^−1/[SERT IC50]^−1): synaptosome uptake assays, higher value indicates greater DAT-selectivity
[2] = target: T2, SERT (Rattus norvegicus, UniProt P31652); test: Uptake inhibition of [3H]5-HT in rat brain synaptosomes; format: biochemical
[3] = target: T3, human DAT (Homo sapiens, UniProt Q01959); test: Uptake inhibition in HEK-293 cells expressing human DAT; format: cell-based
[4] = target: T4, human SERT (Homo sapiens, UniProt P31645); test: Uptake inhibition in HEK-293 cells expressing human SERT; format: cell-based
[5] = target: T1, DAT; test: Release of [3H]MPP+ from rat brain synaptosomes; format: biochemical; conditions: 0.1 nM to 10 μM
Summary of the method: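 Crude synaptosomes were prepared from rat caudate: homogenized in ice-cold 10% sucrose, spun at 1000 g for 10 min, supernatant kept. They were preloaded for 1 h with 9 nM [3H]MPP+ in Krebs-phosphate buffer; all buffers contained 1 μM reserpine. Test compound was applied at 0.1 nM–10 μM in triplicate. Release was stopped by vacuum filtration and counted by scintillation. EC50 was derived by nonlinear regression; n=3.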

[6] = target: T2, SERT; test: Release of [3H]5-HT from rat brain synaptosomes; format: biochemical
[7] = target: T3, human DAT; test: Efflux; format: cell-based; conditions: HEK-293 human DAT, 10 μM drug, with or without 10 μM monensin
[8] = target: T4, human SERT; test: Efflux; format: cell-based; conditions: HEK-293 human SERT; for [3H]5-HT efflux at SERT: 10 μM drug; for effect of monensin on drug-evoked [3H]5-HT efflux at SERT: 10 μM drug plus 10 μM monensin
Summary of the method: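 HEK-293 cells stably expressing YFP-tagged human SERT, seeded at 40,000 cells/well on poly-D-lysine-coated coverslips. Preloaded with 0.3 μM radiolabelled substrate for 20 min at 37 °C, then superfused at 25 °C, 0.7 mL/min, with Krebs Ringer HEPES (pH 7.4). Fractions collected every 2 min. After a 40-min washout baseline, 10 μM test compound was added alone or with 10 μM monensin. Cells were lysed in 1% SDS and counted by scintillation. Analysis: two-way ANOVA with Tukey; n=3, triplicate.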

[9] = target: T3, human DAT; test: Transporter-mediated ionic currents, whole cell patch clamp, HEK-293 human DAT; format: cell-based; conditions: voltage clamped to −60 mV, 300 nM to 300 μM
Summary of the method: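 HEK-293 cells stably expressing human DAT were seeded at low density 24 h before recording. Whole-cell voltage clamp was held at −60 mV, with K-gluconate/EGTA pipette solution (pH 7.2) and NaCl/glucose HEPES bath (pH 7.4). Test compound (300 nM–300 μM) was applied by rapid superfusion. Passive holding currents were subtracted, traces low-pass filtered at 100 Hz, and currents normalised to 10 μM endogenous substrate. One-way ANOVA; n=3.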

[10] = target: T4, human SERT; test: Transporter-mediated ionic currents, whole cell patch clamp, HEK-293 human SERT; format: cell-based; conditions: voltage clamped to −60 mV, 300 nM to 300 μM
[11] = tested on: extracellular dopamine and 5-HT in nucleus accumbens; test: In vivo microdialysis in the nucleus accumbens of conscious rats; conditions: rat nucleus accumbens dialysate
Summary of the method: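 Male Sprague-Dawley rats (300–400 g) were implanted under ketamine/xylazine with a jugular catheter and a nucleus accumbens guide cannula, then recovered ≥1 week. Probes were perfused with Ringer's at 0.6 μL/min, and 20-min dialysates were assayed for dopamine and 5-HT by HPLC-ECD. After three stable baselines, rats received 1 mg/kg i.v. at time zero, then 3 mg/kg at 60 min; controls received saline 1 mL/kg. Data are % of baseline; N=6–7/group; two-way ANOVA, Bonferroni.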

[12] = tested on: motor activity; test: Motor activity and stereotypy; format: in vivo, rat; conditions: rats, 1 and 3 mg/kg i.v.; for motor activity (forward locomotion): compared to saline
Summary of the method: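 Conscious, tethered male Sprague-Dawley rats were acclimated overnight in photobeam arenas and tracked for forward locomotion and stereotypy during microdialysis. Dosing was i.v. via jugular catheter: 1 mg/kg at time zero, then 3 mg/kg 60 min later; saline controls received 1 mL/kg on the same schedule. Data are % of basal preinjection values; N=6–7/group; two-way ANOVA (treatment × time) with Bonferroni tests against saline.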

[13] = tested on: DAT and SERT; conditions: HEK-293 cells, uptake inhibition; ref Simmler et al. 2013; 2014; cited from earlier work
[14] = tested on: DAT; conditions: 100 μM drug; ref Dolan et al. (2018); cited from earlier work
[15] = 3 mg/kg i.v. given 60 min after 1 mg/kg

T2 sequence (P31652 whole entry): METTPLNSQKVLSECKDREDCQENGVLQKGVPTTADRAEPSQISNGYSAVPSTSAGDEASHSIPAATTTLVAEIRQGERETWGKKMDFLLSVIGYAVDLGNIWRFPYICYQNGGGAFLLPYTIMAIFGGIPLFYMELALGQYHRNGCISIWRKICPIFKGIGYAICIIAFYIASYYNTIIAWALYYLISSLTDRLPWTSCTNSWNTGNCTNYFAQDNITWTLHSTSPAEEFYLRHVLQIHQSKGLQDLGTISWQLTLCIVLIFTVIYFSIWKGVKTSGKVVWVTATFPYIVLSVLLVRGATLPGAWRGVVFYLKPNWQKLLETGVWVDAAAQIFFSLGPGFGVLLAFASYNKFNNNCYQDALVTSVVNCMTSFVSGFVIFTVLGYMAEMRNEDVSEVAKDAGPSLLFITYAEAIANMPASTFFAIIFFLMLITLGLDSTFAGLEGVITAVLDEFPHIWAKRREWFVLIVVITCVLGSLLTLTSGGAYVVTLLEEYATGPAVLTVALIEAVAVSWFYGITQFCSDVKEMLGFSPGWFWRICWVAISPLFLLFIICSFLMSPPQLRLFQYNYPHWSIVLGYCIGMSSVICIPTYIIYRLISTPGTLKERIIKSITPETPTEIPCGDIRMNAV
T3 sequence (Q01959 whole entry): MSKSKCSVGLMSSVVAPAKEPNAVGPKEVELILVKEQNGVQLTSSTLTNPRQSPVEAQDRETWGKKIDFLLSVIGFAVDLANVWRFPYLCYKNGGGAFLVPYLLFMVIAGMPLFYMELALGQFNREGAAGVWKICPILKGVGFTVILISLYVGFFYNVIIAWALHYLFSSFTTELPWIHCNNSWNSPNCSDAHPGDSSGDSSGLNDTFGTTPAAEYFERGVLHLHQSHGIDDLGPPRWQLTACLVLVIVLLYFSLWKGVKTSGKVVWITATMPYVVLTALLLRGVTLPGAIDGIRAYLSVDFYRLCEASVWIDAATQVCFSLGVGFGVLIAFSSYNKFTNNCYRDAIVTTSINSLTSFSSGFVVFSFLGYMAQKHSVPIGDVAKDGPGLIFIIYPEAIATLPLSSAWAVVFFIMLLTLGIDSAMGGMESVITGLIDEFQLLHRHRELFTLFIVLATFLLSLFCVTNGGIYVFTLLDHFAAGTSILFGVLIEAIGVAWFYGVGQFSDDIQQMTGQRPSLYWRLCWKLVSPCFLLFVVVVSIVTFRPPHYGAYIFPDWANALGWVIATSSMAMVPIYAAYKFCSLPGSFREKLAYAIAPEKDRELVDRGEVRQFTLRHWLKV
T1 sequence (P23977 whole entry): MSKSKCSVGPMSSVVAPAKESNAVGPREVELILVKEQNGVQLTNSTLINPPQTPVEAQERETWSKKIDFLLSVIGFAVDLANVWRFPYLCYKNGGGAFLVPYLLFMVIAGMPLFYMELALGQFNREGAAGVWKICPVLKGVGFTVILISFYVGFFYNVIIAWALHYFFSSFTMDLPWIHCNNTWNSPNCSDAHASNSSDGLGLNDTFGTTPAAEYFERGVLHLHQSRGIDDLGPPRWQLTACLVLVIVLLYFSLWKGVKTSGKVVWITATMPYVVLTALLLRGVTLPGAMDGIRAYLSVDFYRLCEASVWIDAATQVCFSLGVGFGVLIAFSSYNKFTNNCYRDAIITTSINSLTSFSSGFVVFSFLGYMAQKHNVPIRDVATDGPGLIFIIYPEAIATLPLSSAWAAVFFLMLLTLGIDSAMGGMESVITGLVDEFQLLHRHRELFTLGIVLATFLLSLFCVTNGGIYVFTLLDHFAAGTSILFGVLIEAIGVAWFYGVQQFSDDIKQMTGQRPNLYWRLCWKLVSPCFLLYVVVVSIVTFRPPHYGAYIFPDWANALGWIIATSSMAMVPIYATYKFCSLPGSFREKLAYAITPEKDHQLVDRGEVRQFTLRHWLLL
T4 sequence (P31645 whole entry): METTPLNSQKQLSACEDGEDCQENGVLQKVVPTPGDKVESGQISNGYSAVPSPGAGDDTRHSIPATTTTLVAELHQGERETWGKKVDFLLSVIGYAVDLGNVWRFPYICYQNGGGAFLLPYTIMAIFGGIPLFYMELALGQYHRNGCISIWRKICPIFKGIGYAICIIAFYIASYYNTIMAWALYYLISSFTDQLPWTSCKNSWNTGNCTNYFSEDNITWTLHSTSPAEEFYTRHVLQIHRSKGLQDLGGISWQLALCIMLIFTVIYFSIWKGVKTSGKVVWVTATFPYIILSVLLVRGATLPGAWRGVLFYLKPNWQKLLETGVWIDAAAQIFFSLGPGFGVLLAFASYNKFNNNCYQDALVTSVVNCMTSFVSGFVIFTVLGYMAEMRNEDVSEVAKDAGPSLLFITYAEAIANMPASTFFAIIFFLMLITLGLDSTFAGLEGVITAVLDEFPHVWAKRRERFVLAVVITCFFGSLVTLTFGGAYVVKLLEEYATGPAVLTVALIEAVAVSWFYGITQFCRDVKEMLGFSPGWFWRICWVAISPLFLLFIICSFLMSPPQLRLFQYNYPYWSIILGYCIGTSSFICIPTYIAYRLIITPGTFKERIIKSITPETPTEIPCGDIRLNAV

| SMILES | IC50 [1] | DAT/SERT ratio ([DAT IC50]^−1/[SERT IC50]^−1) [1] | IC50 [2] | IC50 [3] | IC50 [4] | release of [3H]MPP+ at DAT [5] | EC50 [6] | [3H]MPP+ efflux at DAT [7] | [3H]5-HT efflux at SERT [8] | effect of monensin on drug-evoked [3H]5-HT efflux at SERT [8] | transporter-mediated currents at DAT [9] | SERT-mediated inward currents [10] | extracellular 5-HT levels increase ([11]; 1 mg/kg i.v.) | extracellular dopamine levels above baseline ([11]; 1 mg/kg i.v.) | extracellular 5-HT levels increase [11, 15] | extracellular dopamine levels increase [11, 15] | motor activity (forward locomotion) [12] | DAT/SERT ratio [13] | drug-induced current at DAT as fraction of current induced by dopamine [14] | also measured |
| --- | --- | --- | --- | --- | --- | --- | --- | --- | --- | --- | --- | --- | --- | --- | --- | --- | --- | --- | --- | --- |
| CCC(NC)C(=O)c1ccc2c(c1)OCO2 (stereo not shown) [butylone, 1-(1,3-Benzodioxol-5-yl)-2-(methylamino)butan-1-one] | 400 ± 20 nM | 3.6 | 1430 ± 160 nM | 1440 ± 100 nM | 24400 ± 2000 nM | failed to produce efficacious release | 330 ± 40 nM | neither butylone nor pentylone evoked [^3H]MPP^+ efflux at DAT | evoked [^3H]5-HT efflux at SERT | markedly enhanced | no discernable currents | dose-related induction of SERT-mediated inward currents | 3 fold | 2 fold | ~7 fold | about 3.5 fold | increased motor activity | 2.1 | < 20% | – |
| CCCC(NC)C(=O)c1ccc2c(c1)OCO2 (stereo not shown) [pentylone, 1-(1,3-benzodioxol-5-yl)-2-(methylamino)pentan-1-one] | 120 ± 10 nM | 11.4 | 1360 ± 100 nM | 310 ± 70 nM | 11700 ± 500 nM | failed to produce efficacious release | 1030 ± 180 nM | neither butylone nor pentylone evoked [^3H]MPP^+ efflux at DAT | evoked [^3H]5-HT efflux at SERT | markedly enhanced | no discernable currents | dose-related induction of SERT-mediated inward currents | no effect | 2 fold | 3 fold | about 3.5 fold | increased motor activity | 6.2 | < 20% | efficacy of SERT-mediated release ([6]; rat brain synaptosomes, [3H]5-HT release): 48 % of Emax; stereotypy (repetitive movements) ([12]; post hoc tests vs saline): increased stereotypy |

Source: publication PMC6476708 (Psychopharmacology, 2018)
